In series [1] the test system is Aspergillus fumigatus. Nature of the series: Induction of membrane damage in Aspergillus fumigatus at 1.56 to 100 uM at pH 5.5 by Sytox green-based fluorescence assay. Type of series: functional, organism-based. In a few lines:
(§1)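 A. fumigatus at 2 × 10^3 CFU/mL in RPMI/MOPS (pH 7.4 or 5.5) was grown 20 h at 35 °C. Sytox green was added at 0.2 μM final in sodium phosphate buffer (pH 5.5 or 7.5) for 15 min. Peptides were then added at 100–1.56 μM final. Fluorescence (ex 485/em 530 nm) was read after 1 h.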

The subject of series [2] is Aspergillus fumigatus. Description: Induction of membrane depolarization in Aspergillus fumigatus at 1.56 to 100 uM at pH 5.5 by DiSC3(5)-based fluorescence assay. The format is functional, organism-based. In a few lines: (§2)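 A. fumigatus was pregrown 20 h at 35 °C from 2 × 10^3 CFU/mL in RPMI/MOPS (pH 7.4 or 5.5). Cells were loaded with DiSC3(5) at 0.2 μM final in sodium phosphate buffer (pH 5.5 or 7.5) for 15 min. Peptides were added at 1.56–100 μM final, and fluorescence (ex 640/em 660 nm) was read after 1 h.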

Series [3] can be described thus: Stability of the compound at 1 ug/uL after 2 hrs by RP-HPLC analysis in presence of proteinase K. The format is ADME. Conditions: 2 h. In a few lines:
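Peptide at 1 μg/μL in PBS (400 μL) mixed with 8 μL proteinase K solution (5 μg/μL; 2% DMSO final). Intact peptide quantified by RP-HPLC on a C4 column, 0.1% TFA water/acetonitrile, 10–90% B over 40 min. Measured against a peptide injection taken before enzyme addition. Melittin served as enzyme-activity control.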

The subject of series [4] is Aspergillus fumigatus. Nature of the series: Induction of membrane depolarization in Aspergillus fumigatus at 1.56 to 100 uM at pH 7.5 by DiSC3(5)-based fluorescence assay. Type of series: functional, organism-based. In a few lines:
as §2

The subject of series [5] is Aspergillus fumigatus. Nature of the series: Induction of membrane damage in Aspergillus fumigatus at 1.56 to 100 uM at pH 7.5 by Sytox green-based fluorescence assay. The format is functional, organism-based. In a few lines:
as §1

Series [6] has as its system Staphylococcus aureus. Nature of the series: Antibacterial activity against Staphylococcus aureus ATCC 6538P after 18 to 20 hrs at pH 5.5. The format is functional, organism-based. In a few lines:
(§3)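 Broth microdilution in LB: bacterial suspension at 10^6 CFU/mL mixed 1:1 with serial 2-fold peptide dilutions, made from a 1 mg/mL aqueous stock. Strains were E. coli ATCC D21 and S. aureus ATCC 6538P. MIC was the lowest concentration with no growth after 18–20 h. Values are averages of duplicate experiments.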

Series [7] relates to Candida albicans. Description: Antifungal activity against Candida albicans ATCC 10231 after 48 hrs at pH 7.5. Type of series: functional. Conditions: ATCC 10231, 48 h. In a few lines: (§4)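 The method followed CLSI M38-A2 (Aspergillus) or M27-A3. Medium was RPMI 1640 with 0.165 M MOPS and L-glutamine, without NaHCO3, at pH 5.5 or 7.5. Inoculum of 2 × 10^3 CFU/mL was mixed 1:1 with serial 2-fold peptide dilutions. Incubation was at 35 °C: 48 h for A. fumigatus and C. albicans, 72 h for C. neoformans. MIC was read by eye as no growth. Values are averages of duplicates.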

The subject of series [8] is Cryptococcus neoformans. Description: Antifungal activity against Cryptococcus neoformans ATCC MYA422 after 72 hrs at pH 7.5. The format is functional. Conditions: ATCC MYA422, 72 h. In a few lines: as §4
The subject of series [9] is Candida albicans. Nature of the series: Antifungal activity against Candida albicans ATCC 10231 after 48 hrs at pH 5.5. Conditions: ATCC 10231, 48 h. The format is functional. In a few lines: as §4
Series [10] concerns Staphylococcus aureus. Nature of the series: Antibacterial activity against Staphylococcus aureus ATCC 6538P after 18 to 20 hrs at pH 7.5. The format is functional, organism-based. In a few lines: as §3
Series [11] has as its system Aspergillus fumigatus. Description: Antifungal activity against Aspergillus fumigatus ATCC 26430 after 48 hrs at pH 7.5. The format is functional. Conditions: ATCC 26430, 48 h. In a few lines:
as §4

For series [12], the system named is Escherichia coli. Nature of the series: Antibacterial activity against Escherichia coli ATCC D21 after 18 to 20 hrs at pH 7.5. The format is functional, organism-based. In a few lines: as §3
Series [13] has as its system Aspergillus fumigatus. Description: Antifungal activity against Aspergillus fumigatus ATCC 26430 after 48 hrs at pH 5.5. Type of series: functional. Conditions: ATCC 26430, 48 h. In a few lines: as §4
Series [14] concerns Escherichia coli. Nature of the series: Antibacterial activity against Escherichia coli ATCC D21 after 18 to 20 hrs at pH 5.5. Type of series: functional, organism-based. In a few lines: as §3
The test system of series [15] is Cryptococcus neoformans. Description: Antifungal activity against Cryptococcus neoformans ATCC MYA422 after 72 hrs at pH 5.5. The format is functional. Conditions: ATCC MYA422, 72 h. In a few lines: as §4

Each structure is given as a SMILES string. Converted amounts (≈) assume the structure as drawn. The source made the active and inactive calls. No cut-off for these calls is given here.

As for `CC[C@H](C)[C@H](NC(=O)CN)C(=O)NCC(=O)N[C@@H](C)C(=O)N[C@H](C(=O)N[C@@H](CC(C)C)C(=O)N[C@@H](CCCCN)C(=O)N[C@H](C(=O)N[C@@H](CC(C)C)C(=O)N[C@H](C(=O)N[C@H](C(=O)NCC(=O)N[C@@H](CC(C)C)C(=O)N1CCC[C@H]1C(=O)N[C@@H](C)C(=O)N[C@@H](CC(C)C)C(=O)N[C@H](C(=O)N[C@@H](CO)C(=O)N[C@@H](Cc1c[nH]c2ccccc12)C(=O)N[C@H](C(=O)N[C@@H](CCCCN)C(=O)N[C@@H](CCCNC(=N)N)C(=O)N[C@@H](CCCCN)C(=O)N[C@@H](CCCNC(=N)N)C(=O)N[C@@H](CCC(N)=O)C(=O)N[C@@H](CCC(N)=O)C(N)=O)[C@@H](C)CC)[C@@H](C)CC)[C@@H](C)O)[C@@H](C)O)C(C)C)C(C)C` [MELITTIN], the result with Aspergillus fumigatus [1], with Aspergillus fumigatus [2], in the series with Aspergillus fumigatus [4] and in the series on Aspergillus fumigatus [5] was Active. Also, the Stability result in series [3] is reported as “Unstable”.
Turning to `CCCCCC(=O)N[C@@H](Cc1cnc[nH]1)C(=O)N[C@@H](Cc1cnc[nH]1)C(=O)N1CCCN(C(=O)[C@H](Cc2cnc[nH]2)NC(=O)[C@H](Cc2cnc[nH]2)NC(=O)CCCCC)Cc2cc(cc(C(N)=O)c2)CN(C(=O)[C@H](Cc2cnc[nH]2)NC(=O)[C@H](Cc2cnc[nH]2)NC(=O)CCCCC)CCC1`, the outcome in the series with Staphylococcus aureus [6], in the series with Aspergillus fumigatus [1], with Staphylococcus aureus [10], in the series with Aspergillus fumigatus [2], with Escherichia coli [12] and in the series on Aspergillus fumigatus [4] was inactive. For the same compound, the outcome in the series on Escherichia coli [14] and with Aspergillus fumigatus [5] was inactive. The minimal inhibitory concentration (MIC) with Candida albicans [7], against Cryptococcus neoformans [8], against Candida albicans [9], with Aspergillus fumigatus [11], against Aspergillus fumigatus [13] and against Cryptococcus neoformans [15] was above 100 µM in each case.
Regarding `CCCCCCCCCCCCCCN[C@@H](Cc1cnc[nH]1)C(=O)N[C@@H](Cc1cnc[nH]1)C(=O)O`, the MIC against Candida albicans [7] was above 100 µM; against Cryptococcus neoformans [8], above 100 µM; in the series with Candida albicans [9] it was above 100 µM; in the series on Aspergillus fumigatus [11], above 100 µM; in the series with Aspergillus fumigatus [13], 50 µM (≈ 24.4 µg/mL); with Cryptococcus neoformans [15], 25 µM (≈ 12.2 µg/mL). In addition, the result with Aspergillus fumigatus [1], in the series on Aspergillus fumigatus [2], in the series with Aspergillus fumigatus [4] and with Aspergillus fumigatus [5] was inactive.
In the case of `CCCCCCCCCCCCCC(=O)N[C@@H](Cc1c[nH]cn1)C(=O)N[C@@H](Cc1c[nH]cn1)C(=O)N1CCCN(C(=O)[C@H](Cc2c[nH]cn2)NC(=O)[C@H](Cc2c[nH]cn2)NC(=O)CCCCCCCCCCCCC)Cc2cc(cc(C(N)=O)c2)CN(C(=O)[C@H](Cc2c[nH]cn2)NC(=O)[C@H](Cc2c[nH]cn2)NC(=O)CCCCCCCCCCCCC)CCC1`, the result with Staphylococcus aureus [6], in the series with Aspergillus fumigatus [1], in the series on Staphylococcus aureus [10], in the series with Escherichia coli [12], with Escherichia coli [14] and in the series with Aspergillus fumigatus [5] was inactive. In addition, the result with Aspergillus fumigatus [2] and in the series with Aspergillus fumigatus [4] was Active.

(Values after ChEMBL document CHEMBL2016446, “Trivalent ultrashort lipopeptides are potent pH dependent antifungal agents” (J Med Chem, 2012).)
